Measurements published in ChEMBL document CHEMBL1629633, “Prevalence of sulfonamide resistance genes in bacterial isolates from manured agricultural soils and pig slurry in the United Kingdom” (2009).
Converted amounts (≈) assume the structure as drawn.

Experiments:
Type in all cases: functional
Enterococcus sulfureus = assay: Antimicrobial activity against Enterococcus sulfureus isolate PGS61 harboring sul1 to sul3 genes by agar dilution method
Summary of the method: (§1)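 Agar dilution on Iso-Sensitest agar for MICs and resistance breakpoints. Each isolate's inoculum (100 μl) was adjusted to OD600 0.4. Isolates came from soil cores of a field given pig slurry, or from the pig slurry itself. They were picked from nonselective or antibiotic plates incubated aerobically at 28°C, purified by restreaking, checked for sul genes by PCR and identified by 16S rRNA sequencing.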

[1] = Antimicrobial activity against Psychrobacter sp. DY9-2 isolate C711 harboring sul1 to sul3 genes by agar dilution method
Summary of the method: (§2)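 Isolates were recovered from manured clay soil or pig slurry on Iso-Sensitest agar at 28°C. sul genes were detected by PCR, and identity was assigned by ~800 bp 16S rRNA sequencing. MICs and resistance breakpoints were found by agar dilution on Iso-Sensitest agar, with each inoculum (100 μl) adjusted to OD600 0.4.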

Pseudomonas borealis = assay: Antimicrobial activity against Pseudomonas borealis isolate C5 harboring sul1 to sul3 genes by agar dilution method; summary of the method: as §1
Acinetobacter lwoffii [2] = assay: Antimicrobial activity against Acinetobacter lwoffii isolate C141 harboring sul1 to sul3 genes by agar dilution method; summary of the method: as §1
[3] = test system: Lysinibacillus sphaericus; assay: Antimicrobial activity against Bacillus sphaericus isolate C237 harboring sul1 to sul3 genes by agar dilution method; summary of the method: as §1
Acinetobacter lwoffii [4] = assay: Antimicrobial activity against Acinetobacter lwoffii isolate C3 harboring sul1 to sul3 genes by agar dilution method; summary of the method: as §1
[5] = test system: Arthrobacter arilaitensis; assay: Antimicrobial activity against Arthrobacter arilaitensis isolate C361 harboring sul1 to sul3 genes by agar dilution method; settings: Glutamicibacter arilaitensis; summary of the method: as §1
[6] = Antimicrobial activity against Acinetobacter sp. An9 isolate PGS49 harboring sul1 to sul3 genes by agar dilution method; summary of the method: as §1
Pseudomonas lini = assay: Antimicrobial activity against Pseudomonas lini isolate C701 harboring sul1 to sul3 genes by agar dilution method; summary of the method: as §1
[7] = test system: Stenotrophomonas maltophilia; assay: Antimicrobial activity against Stenotrophomonas maltophilia isolate C422 harboring sul1 to sul3 genes by agar dilution method; summary of the method: as §2
Pseudomonas fluorescens = assay: Antimicrobial activity against Pseudomonas fluorescens isolate C131 harboring sul1 to sul3 genes by agar dilution method; summary of the method: as §1
Aerococcus viridans [8] = assay: Antimicrobial activity against Aerococcus viridans isolate PGS21 harboring sul1 to sul3 genes by agar dilution method; summary of the method: as §1
[9] = Antimicrobial activity against Psychrobacter ikaite isolate C713 harboring sul1 to sul3 genes by agar dilution method; summary of the method: as §2
Acinetobacter lwoffii [10] = assay: Antimicrobial activity against Acinetobacter lwoffii isolate PGS47 harboring sul1 to sul3 genes by agar dilution method; summary of the method: as §1
Shigella flexneri = assay: Antimicrobial activity against Shigella flexneri isolate C506 harboring sul1 to sul3 genes by agar dilution method; summary of the method: as §2
Enterococcus hirae = assay: Antimicrobial activity against Enterococcus hirae isolate PGS48 harboring sul1 to sul3 genes by agar dilution method; summary of the method: as §1
[11] = test system: Acinetobacter calcoaceticus; assay: Antimicrobial activity against Acinetobacter calcoaceticus isolate C36 harboring sul1 to sul3 genes by agar dilution method; summary of the method: as §1
Acinetobacter baumannii = assay: Antimicrobial activity against Acinetobacter baumannii isolate C442 harboring sul1 to sul3 genes by agar dilution method; summary of the method: as §1
[12] = Antimicrobial activity against Psychrobacter ikaite isolate C20 harboring sul1 to sul3 genes by agar dilution method; summary of the method: as §2
Pseudomonas putida = assay: Antimicrobial activity against Pseudomonas putida isolate C231 harboring sul1 to sul3 genes by agar dilution method; summary of the method: as §1
[13] = test system: Acinetobacter rhizosphaerae; assay: Antimicrobial activity against Acinetobacter rhizosphaerae isolate C44 harboring sul1 to sul3 genes by agar dilution method; summary of the method: as §1
[14] = test system: Acinetobacter calcoaceticus; assay: Antimicrobial activity against Acinetobacter calcoaceticus isolate C35 harboring sul1 to sul3 genes by agar dilution method; summary of the method: as §1
Acinetobacter lwoffii [15] = assay: Antimicrobial activity against Acinetobacter lwoffii isolate C15 harboring sul1 to sul3 genes by agar dilution method; summary of the method: as §1
Providencia stuartii = assay: Antimicrobial activity against Providencia stuartii isolate C167 harboring sul1 to sul3 genes by agar dilution method; summary of the method: as §1
Acinetobacter lwoffii [16] = assay: Antimicrobial activity against Acinetobacter lwoffii isolate C2 harboring sul1 to sul3 genes by agar dilution method; summary of the method: as §1
[17] = Antimicrobial activity against Acinetobacter sp. N2 isolate C439 harboring sul1 to sul3 genes by agar dilution method; summary of the method: as §1
Acinetobacter lwoffii [18] = assay: Antimicrobial activity against Acinetobacter lwoffii isolate C37 harboring sul1 to sul3 genes by agar dilution method; summary of the method: as §1
[19] = test system: Psychrobacter frigidicola; assay: Antimicrobial activity against Psychrobacter frigidicola isolate C712 harboring sul1 to sul3 genes by agar dilution method; summary of the method: as §1
Bacillus psychrodurans = assay: Antimicrobial activity against Bacillus psychrodurans isolate C328 harboring sul1 to sul3 genes by agar dilution method; settings: Psychrobacillus psychrodurans; summary of the method: as §1
Aerococcus viridans [20] = assay: Antimicrobial activity against Aerococcus viridans isolate PGS22 harboring sul1 to sul3 genes by agar dilution method; summary of the method: as §1
[21] = Antimicrobial activity against Psychrobacter ikaite isolate C410 harboring sul1 to sul3 genes by agar dilution method; summary of the method: as §2

For `Nc1ccc(S(=O)(=O)Nc2ccc(Cl)nn2)cc1` [SULFACHLORPYRIDAZINE], the MIC (Enterococcus sulfureus) was 4 µg/mL (≈ 14 µM), the MIC [1] was 8 µg/mL (≈ 28.1 µM) and the MIC (Pseudomonas borealis) was 32 µg/mL (≈ 112 µM). It also gave an MIC (Acinetobacter lwoffii [2]) of 6 µg/mL (≈ 21.1 µM), an MIC [3] of 1 µg/mL (≈ 3.51 µM) and an MIC (Acinetobacter lwoffii [4]) of 1 µg/mL (≈ 3.51 µM). The MIC [5] was 5 µg/mL (≈ 17.6 µM), the MIC [6] was 16 µg/mL (≈ 56.2 µM) and the MIC (Pseudomonas lini) was 1 µg/mL (≈ 3.51 µM). It also gave an MIC [7] of 1 µg/mL (≈ 3.51 µM), an MIC (Pseudomonas fluorescens) of 32 µg/mL (≈ 112 µM) and an MIC (Aerococcus viridans [8]) of 32 µg/mL (≈ 112 µM). The MIC [9] was 8 µg/mL (≈ 28.1 µM), the MIC (Acinetobacter lwoffii [10]) was 16 µg/mL (≈ 56.2 µM) and the MIC (Shigella flexneri) was 8 µg/mL (≈ 28.1 µM). It also gave an MIC (Enterococcus hirae) of 4 µg/mL (≈ 14 µM), an MIC [11] of 8 µg/mL (≈ 28.1 µM) and an MIC (Acinetobacter baumannii) of 8 µg/mL (≈ 28.1 µM). It also gave an MIC [12] of 5 µg/mL (≈ 17.6 µM), an MIC (Pseudomonas putida) of 8 µg/mL (≈ 28.1 µM) and an MIC [13] of 5 µg/mL (≈ 17.6 µM). It also gave an MIC [14] of 8 µg/mL (≈ 28.1 µM), an MIC (Acinetobacter lwoffii [15]) of 5 µg/mL (≈ 17.6 µM) and an MIC (Providencia stuartii) of 6 µg/mL (≈ 21.1 µM). For the same compound, the MIC (Acinetobacter lwoffii [16]) was 5 µg/mL (≈ 17.6 µM), the MIC [17] was 16 µg/mL (≈ 56.2 µM) and the MIC (Acinetobacter lwoffii [18]) was 8 µg/mL (≈ 28.1 µM). The MIC [19] was 8 µg/mL (≈ 28.1 µM), the MIC (Bacillus psychrodurans) was 8 µg/mL (≈ 28.1 µM) and the MIC (Aerococcus viridans [20]) was 8 µg/mL (≈ 28.1 µM). It also gave an MIC [21] of 16 µg/mL (≈ 56.2 µM).
